# CYP2C9 act – CYP2C9 (human) activation | P11712 | recombinant CYP2C9, luciferin-H conversion, luminescence; active compounds read high; factor 1 = untreated enzyme, 0 = blocked | activation factor at 5 µM | actives 1.4% (n = 96,000) | AID 1024;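 active = activation factor of 2 or more for CYP2C9 at a 5 µM dose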;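 note: 0 = sulfaphenazole-blocked wells and 1 = vehicle-only wells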
# CYP2C19 activ – activators of human cytochrome P450 2C19 | P33261 | recombinant CYP2C19, luciferin-H EGE luminescence; active compounds read high; 0 = fully inhibited enzyme, 1 = untreated enzyme | activation factor at 5 µM | 96,000 tested, under 10 active | AID 1025;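 active = activation factor of at least 2 at 5 µM in the primary screen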;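 note: 0 = wells with 2.5 mM tranylcypromine and 1 = vehicle-only wells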
# Target sequence (P33261 whole entry, looked up): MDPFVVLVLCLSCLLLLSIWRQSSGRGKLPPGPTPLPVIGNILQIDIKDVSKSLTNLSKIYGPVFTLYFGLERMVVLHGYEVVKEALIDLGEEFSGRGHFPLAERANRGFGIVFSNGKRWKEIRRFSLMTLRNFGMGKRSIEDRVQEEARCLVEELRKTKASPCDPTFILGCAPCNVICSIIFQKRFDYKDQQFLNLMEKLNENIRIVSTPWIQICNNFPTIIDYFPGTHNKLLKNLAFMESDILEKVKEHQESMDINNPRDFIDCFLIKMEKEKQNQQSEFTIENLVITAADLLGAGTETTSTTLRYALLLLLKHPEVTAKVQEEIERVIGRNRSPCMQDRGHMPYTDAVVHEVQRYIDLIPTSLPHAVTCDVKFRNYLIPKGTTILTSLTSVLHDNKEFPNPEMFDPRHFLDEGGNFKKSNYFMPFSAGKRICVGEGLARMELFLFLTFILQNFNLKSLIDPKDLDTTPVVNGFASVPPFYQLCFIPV
# CYP2C9 inh – blocks human cytochrome P450 2C9. P11712. CYP2C9 Supersomes, luciferin-H conversion, luminescence. inhibition, % at 5 µM. actives 20% (n = 96,000). AID 777;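 active = blocking of liver enzyme CYP2C9 beyond about 50% at 5 µM, limit read from the data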
# tolC growth inh – blocks growth of E. coli BW25113 tolC mutant | AID 573 | OD615 | growth inhibition, % at 10 µM (by protocol) | actives 2.2% (n = 65,000);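 active = growth inhibition at or above a cutoff equal to the mean over every tested compound plus 3 SD, cut at about 60% in these data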;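 note: growth measured after 20 h incubation at 37 °C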
#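 Test system: tolC-deleted E. coli BW25113 | Medium: LB with kanamycin 50 µg/mL | Compound dosing: Single concentration, 10 µM final per compound | Schedule: 37 °C, 20 h exposure | Measured by: OD at 615 nm | Evaluation: Percent growth inhibition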
# CYP2C19 inh – blocks human cytochrome P450 2C19; actives 21% (n = 96,000); CYP2C19 Supersomes, luciferin-H EGE luminescence, 30 min; inhibition, % at 5 µM; AID 778;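 active = CYP2C19 inhibition above a set limit at 5 µM in the primary screen, cut at about 50% in these data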;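 note: plate controls were negative control wells for no effect and 2.5 mM tranylcypromine positive control for full effect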
# E coli WT exp – growth inhibitors of E. coli BW25113 wild type; actives 0.15% (n = 98,000); growth inhibition, % at 100 µM; AID 710; OD600 absorbance;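 active = growth inhibition above about 50% at one test dose, limit read from the data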;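 note: growth measured after 20 h incubation at 37 °C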
# Numbers without * were called inactive; . = not tested or not shown. An excerpt weighted towards active compounds, which were near 29% of everything screened.
SMILES,CYP2C9 act,CYP2C19 activ,CYP2C9 inh,tolC growth inh,CYP2C19 inh,E coli WT exp
CCn1ccnc1C(O)c1ccc(N(C)C)cc1 (stereo not drawn),1,0.4,0,-31,62*,-4
COc1ccc(NC(=O)CN2CCN(S(=O)(=O)c3ccc(Cl)cc3)CC2)cc1Cl,1.1,1.2,-7,0,-20,-1
CCOCCc1nnc(NC(=O)C(CC)c2ccccc2)s1 (stereo not drawn),0.1,0.4,87*,.,56*,-1
CC(Oc1ccc(Cl)cc1Cl)C(=O)NC1CCSC1=O (stereo not drawn),0.6,0.1,41,16,93*,1
CCOc1ccc2[nH]c(=O)c(CN(Cc3ccc(F)cc3)C(=O)c3ccco3)cc2c1,0.8,0.8,22,11,22,-7
CC(NS(=O)(=O)c1ccc(CCC(=O)N2CCN(C)CC2)cc1)c1ccccc1 (stereo not drawn),0.9,0.6,14,-14,41,7
CC(C)c1nc2n[nH]c(N)c2c2c1CSC(C)(C)C2,0.8,1.1,18,.,-12,-2
CCCN(CC1CC1)C(=O)CSc1ncnc2sc(C)c(C)c12,0.5,0.1,53*,.,92*,1
O=S(=O)(NCCC1=CCCCC1)c1cccc(S(=O)(=O)N2CCOCC2)c1,0.2,0.2,75*,19,76*,-15
Cc1c(C(=O)O)sc(=S)n1CCOc1ccccc1,0.9,1,12,15,2,-9
COc1ccc(S(=O)(=O)N[C@@H](Cc2ccc(Cl)cc2)C(=O)N2CC[C@@]3(O)CCCC[C@H]3C2)cc1,0.7,0.6,31,.,44,21
COc1ccc(C2(O)CCN(CC(=O)Nc3nccs3)CC2)c(OC)c1,0.9,0.6,14,-6,42,-2
COc1ccc(Br)cc1CNC(=O)C1CCCN(S(C)(=O)=O)C1 (stereo not drawn),1.1,0.7,-5,-14,27,-1
COc1cccc(C(=O)NCC(=O)N2CCC(C)CC2)c1,1.1,0.7,-15,-5,33,7
COc1cc(OC)cc(OCC(O)Cn2ccnc2C)c1 (stereo not drawn),0.6,0.6,38,3,44,0
Cc1noc(C)c1S(=O)(=O)N1CCC(C(=O)Nc2ccc(OC(F)(F)F)cc2)CC1,1.1,1.2,-8,3,-16,2
CCCCCC(=O)O[C@]1(C(C)=O)CC[C@H]2[C@@H]3CCC4=CC(=O)CC[C@]4(C)[C@H]3CC[C@@]21C,.,.,.,1,.,.
CC(=O)c1cc(-c2ccccc2)n(CCC(=O)NCc2cccs2)c1C,0.5,0.3,54*,15,73*,6
COC(=O)c1cc2oc(C)cc2n1CC(=O)Nc1cc(C)cc(C)c1,1,1.1,4,0,-11,-2
Fc1ccc2[nH]c3c(N4CCN(C5CCCCC5)CC4)ncnc3c2c1,0.2,0.3,76*,-11,67*,6
c1ccc(-c2noc(-c3cccnc3)n2)cc1,1,0.9,4,4,13,15
Cn1c(Cn2c(=O)sc3ccccc32)nnc1SCC(=O)Nc1ccc2c(c1)OCO2,.,.,.,-6,.,-13
N#CC1=C(N)N(c2ccccc2)C(c2ccccc2)C1(C#N)C#N (stereo not drawn),0.4,0.7,55*,2,29,-6
CC1CCCC(NC(=O)C2CCCN2S(=O)(=O)c2cccc3nsnc23)C1C (stereo not drawn),0.4,0.1,57*,.,87*,4
CN=C(Nc1ccc(C(=O)OC)cc1)SC1CC(=O)N(c2ccccc2F)C1=O (stereo not drawn),0.5,0.8,49,.,16,-10
SMILES,CYP2C9 act,CYP2C19 activ,CYP2C9 inh,tolC growth inh,CYP2C19 inh,E coli WT exp
Cc1ccc2c(c1)c1ncnc(N3CCN(c4ccccc4)CC3)c1n2C,0.8,0.9,16,64*,10,-8
CCCc1nnc(SCC(=O)N2CCCC(C)C2)n1CCCOC (stereo not drawn),1.1,1,-5,-5,4,-3
Cn1c(=O)n(Cc2ccccc2)c(=O)c2c1nc1n2CCCN1CCc1ccccc1,0.7,0.4,33,.,58*,-20
COCc1cc(=O)[nH]c2cc(NC(=O)C3CC3)c(C)cc12,1,0.9,4,.,9,2
FC(F)(F)c1nc(-c2ccncc2)ncc1-c1nnnn1-c1ccccc1,0.3,0,74*,.,101*,3
CCn1c(=O)c2cc(C(=O)N3CCN(C(=O)c4ccco4)CC3)sc2c2ccccc21,.,.,.,98*,.,.
CCc1cccc2c(C(=O)COC(=O)c3nn(C)c(=O)c4ccccc34)c[nH]c12,0.1,0.1,88*,.,94*,-8
N#CC1=C(N)Oc2n[nH]c(-c3cccs3)c2C1C1CCCCC1 (stereo not drawn),1,0.5,2,.,45,5
CCc1ccc(C2=NN(S(C)(=O)=O)C(c3cccs3)C2)cc1 (stereo not drawn),0.6,0.4,41,.,56*,-5
Cc1cccc(C)c1NC(=O)C(C)c1ccc(-c2ccccc2)c(F)c1 (stereo not drawn),0.2,0.9,82*,.,5,-11
CC1CN(C(=O)Nc2ccc3snnc3c2)c2ccccc21 (stereo not drawn),0.2,0.3,81*,17,71*,12
CC(C)Cn1c(CN2CCCCC2C)nc2c1c(=O)n(C)c(=O)n2C (stereo not drawn),0.9,0.9,12,-2,8,2
COCCCNC(=O)c1cc(C(=O)c2c(-c3c(Cl)cccc3Cl)noc2C)c[nH]1,0.9,1,8,.,-4,-14
CCOC(=O)c1ccc(CNC(=O)c2cc(C(C)(C)C)oc2C)o1,0.2,0.1,76*,51,90*,5
Cc1ccc(C)c(Cn2nnc3c(=O)[nH]c(C4CCCN(C(=O)C5CCC5)C4)nc32)c1 (stereo not drawn),0.6,0.7,43,21,28,5
Cc1ccccc1NC(=O)CC(O)(C(F)(F)F)C(F)(F)F,0.7,0.5,27,.,47,-8
CCn1c(=O)cc(SCC(=O)Nc2cccnc2)c2ccccc21,2.4*,1.1,-144,9,-13,4
COc1ccc(-n2c(SCC(=O)Nc3cc(C)on3)nc3ccc(O)cc3c2=O)cc1OC,0.7,0.9,30,-3,11,-4
Cc1ccc(C)c(N(CC(=O)NC2CCCCC2)C(=O)CCC(=O)Nc2ccccn2)c1,0.2,0.3,80*,8,66*,.
COc1ccc(-c2nnc3sc(-c4ccccn4)nn23)cc1,0.4,0.6,57*,-5,39,.
COc1ccc(C(C)=O)cc1CSc1nnc(-c2ccc(Cl)cc2)n1-c1ccccc1,0.5,0.5,45,.,50*,-4
CC1(CC(=O)O)C(=O)N=C2C=CC=CN21 (stereo not drawn),.,.,.,-9,.,-4
CCN(CC)CCNC(=O)C(C)c1nn(C)c(=O)c2ccccc12 (stereo not drawn),1.1,.,-7,.,.,4
COc1cccc2[nH]c3c(N4CCN(Cc5ccc6c(c5)OCO6)CC4)ncnc3c12,0.2,0.1,85*,41,94*,0
